Experimental data: ChEMBL document CHEMBL1142958, “Carboxylated, heteroaryl-substituted chalcones as inhibitors of vascular cell adhesion molecule-1 expression for use in chronic inflammatory diseases” (J Med Chem, 2007)
Activity calls are given as the source filed them. The rule behind the calls is not given here.

How the values were obtained:
[1] = Inhibition of TNF-alpha-induced VCAM1 expression in HPAECs; type: functional, Homo sapiens
Outline: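 Cells were seeded to reach 90–95% confluency the next day. They were stimulated with TNF-α (1 ng/mL) ± compound (final DMSO 0.25%) for about 16 h and scored visually for toxicity. Cell-surface VCAM-1 was measured by anti-VCAM-1 (0.25 µg/mL, 30 min, 37 °C), then HRP anti-mouse IgG and TMB, read at OD 450 nm. IC50 is relative to the TNF-only response; mean of ≥3 determinations.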

Mus musculus [2] = test: Activity in sc dosed ovalbumin-sensitized/challenged Balb/C mouse model of allergic asthma assessed as reduction of elevated lung mRNA levels of Th2 cytokines after 14 days; type: functional, organism-based
Mus musculus [3] = test: Activity in sc dosed ovalbumin-sensitized/challenged Balb/C mouse model of allergic asthma by measuring reduced IgE levels after 14 days; type: functional, organism-based
Mus musculus [4] = test: Inhibition of tissue eosinophilia in sc dosed ovalbumin-sensitized/challenged Balb/C mouse model of allergic asthma after 14 days; type: functional, organism-based
Mus musculus [5] = test: Reduction of airway hyperresponsiveness in sc dosed ovalbumin-sensitized/challenged Balb/C mouse model of allergic asthma after 14 days; type: functional, organism-based
PBMC = test: Inhibition of LPS-induced IL1-beta secretion in HPBMCs at 5 uM; type: functional, cell-based; conditions: Homo sapiens
Homo sapiens [6] = species on record: Homo sapiens; test: Inhibition of TNF-alpha-induced E-selectin expression in HPAECs; type: functional
Homo sapiens [7] = species on record: Homo sapiens; test: Inhibition of TNF-alpha-induced MCP1 expression in HPAECs; type: functional
Mus musculus [8] = test: Inhibition of airway eosinophilia in BALF in sc dosed ovalbumin-sensitized/challenged Balb/C mouse model of allergic airway inflammation after 14 days; type: functional, organism-based
Outline: (§1)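 Male Balb/C mice, 5–6 weeks old, were sensitized i.p. with ovalbumin (8 µg) emulsified in aluminum hydroxide (1 mg) per mouse. They were then dosed s.c. in 2% Cremophor at 150, 100 or 50 mg/kg bid on days 11–13 and once on day 14. On day 14 lungs were lavaged (DMEM/F-12 + 5% FBS). Eosinophils were expressed as % of ≥300 Diff Quik-stained cytospin cells. Dexamethasone 3 mg/kg i.p. served as positive control.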

Rattus norvegicus [9] = species on record: Rattus norvegicus; test: Inhibition of paw swelling in rat adjuvant arthritis model; type: functional, organism-based
Rattus norvegicus [10] = species on record: Rattus norvegicus; test: Inhibition of splenomegaly in rat adjuvant arthritis model; type: functional, organism-based
[11] = Plasma concentration in ovalbumin-sensitized/challenged Balb/C mouse model of allergic airway inflammation at 50 mg/kg, sc after 14 days; type: ADME, organism-based; set-up: dose 50 mg/kg, route subcutaneous
Outline: (§2)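 Ovalbumin/alum-sensitized male Balb/C mice received s.c. doses in 2% Cremophor, bid on days 11–13 and once on day 14. Blood for plasma drug level was collected at euthanasia on day 14, 2–3 h after the final dose.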

Mus musculus [12] = test: Reduction of eosinophil level in BALF in ovalbumin-sensitized/challenged Balb/C mouse model of allergic airway inflammation at 150 mg/kg, sc after 14 days; type: functional; set-up: scale not given: the % may be the effect or the level left; conditions: route subcutaneous; outline: as §1
Mus musculus [13] = test: Reduction of eosinophil level in BALF in ovalbumin-sensitized/challenged Balb/C mouse model of allergic airway inflammation at 50 mg/kg, sc after 14 days; type: functional; set-up: scale not given: the % may be the effect or the level left; conditions: route subcutaneous; outline: as §1
[14] = Plasma concentration in ovalbumin-sensitized/challenged Balb/C mouse model of allergic airway inflammation at 150 mg/kg, sc after 14 days; type: ADME, organism-based; set-up: dose 150 mg/kg, route subcutaneous; outline: as §2
[15] = Plasma concentration in ovalbumin-sensitized/challenged Balb/C mouse model of allergic airway inflammation at 100 mg/kg, sc after 14 days; type: ADME, organism-based; set-up: dose 100 mg/kg, route subcutaneous; outline: as §2
Mus musculus [16] = test: Reduction of eosinophil level in BALF in ovalbumin-sensitized/challenged Balb/C mouse model of allergic airway inflammation at 100 mg/kg, po after 14 days; type: functional; set-up: scale not given: the % may be the effect or the level left

Row | IC50 [1] [µM] | SMILES | other results
1 | 4 | COCCOCCOCCOc1cc(OC)c(-c2cccs2)cc1/C=C/C(=O)c1ccc(C(=O)O)cc1 | –
2 | 22 | CCc1cc(/C=C/C(=O)c2ccc(C(=O)O)cc2)c(OC)cc1OC | –
3 | 1.2 | COc1cc(OC)c(-c2cc3ccccc3n2C(=O)OC(C)(C)C)cc1/C=C/C(=O)c1ccc(C(=O)O)cc1 | –
4 | 3.1 | COc1ccc(-c2cccs2)cc1/C=C/C(=O)c1ccc(C(=O)O)cc1 | –
5 | 0.8 | COc1cc(OC)c(-c2cc3ccccc3s2)cc1/C=C/C(=O)c1ccc(C(=O)NCCN2CCOCC2)cc1 | –
6 | 0.6 | COc1cc(OC)c(-c2cc3ccccc3s2)cc1/C=C/C(=O)c1ccc(C(=O)O)cc1 | Activity (Mus musculus [2]): Active; Activity (Mus musculus [3]): Active; Activity (Mus musculus [4]): Dose-dependent effect; Activity (Mus musculus [5]): Active; Activity (PBMC): Active; Activity (Homo sapiens [6]): Active; Activity (Homo sapiens [7]): Active; Activity (Mus musculus [8]): Dose-dependent effect; Activity (Rattus norvegicus [9]): Dose-dependent effect; Activity (Rattus norvegicus [10]): Dose-dependent effect
7 | 8.6 | COc1cc(OC)c(-c2cccs2)cc1/C=C/C(=O)c1ccccc1C(=O)O | –
8 | 2.5 | COc1cc(OC)c(-c2csc(C)n2)cc1/C=C/C(=O)c1ccc(C(=O)O)cc1 | –
9 | 0.3 | COc1cc(OC)c(-c2cc3ccccc3o2)cc1/C=C/C(=O)c1ccc(C(=O)O)cc1 | –
10 | 6.5 | COCCOCCOc1cc(OC)c(/C=C/C(=O)c2ccc(C(=O)O)cc2)cc1-c1cccs1 | –
11 | 3.8 | COc1cc(OC)c(-c2cccs2)cc1/C=C/C(=O)c1ccc(C(=O)O)cc1 | –
12 | 0.9 | COc1cc(OCCCN2CCOCC2)c(/C=C/C(=O)c2ccc(C(=O)O)cc2)cc1-c1cccs1 | –
13 | 0.5 | CONC(=O)c1ccc(C(=O)/C=C/c2cc(-c3cc4ccccc4s3)c(OC)cc2OC)cc1 | –
14 | 6 | COc1cc(OCC(=O)N2CCOCC2)c(/C=C/C(=O)c2ccc(C(=O)O)cc2)cc1-c1cccs1 | –
15 | 1.3 | COCCOCCOc1cc(OC)c(-c2cccs2)cc1/C=C/C(=O)c1ccc(C(=O)O)cc1 | –
16 | 4.9 | CCOc1cc(OC)c(/C=C/C(=O)c2ccc(C(=O)O)cc2)cc1-c1cccs1 | –
17 | 0.2 | COc1cc(OC)c(-c2cc3ccccc3s2)cc1/C=C/C(=O)c1ccc(C(N)=O)cc1 | –
18 | 4.4 | COc1cc(OC)c(-c2nc3ccccc3[nH]2)cc1/C=C/C(=O)c1ccc(C(=O)O)cc1 | –
19 | 0.8 | COc1cc(OCCN2CCOCC2)c(/C=C/C(=O)c2ccc(C(=O)O)cc2)cc1-c1cccs1 | –
20 | 2.1 | COc1cc(OC)c(-c2ccsc2)cc1/C=C/C(=O)c1ccc(C(=O)O)cc1 | –
21 | 3.1 | CCOC(=O)c1ccc(C(=O)/C=C/c2cc(-c3cc4ccccc4s3)c(OC)cc2OC)cc1 | –
22 | 1 | COc1cc(OC)c(-c2ccc(C)s2)cc1/C=C/C(=O)c1ccc(C(=O)O)cc1 | –
23 | 1.7 | COc1cc(OC)c(-c2cc3ccccc3s2)cc1/C=C/C(=O)c1ccc(C(=O)NC(=O)C(C)C)cc1 | –
24 | 41 | COc1cc(OCC(CO)CO)c(-c2cccs2)cc1/C=C/C(=O)c1ccc(C(=O)O)cc1 | –
25 | 21 | COc1cc(OCC(CO)CO)c(/C=C/C(=O)c2ccc(C(=O)O)cc2)cc1-c1cccs1 | –
26 | 0.8 | COc1cc(OC)c(-c2cc3ccccc3s2)cc1/C=C/C(=O)c1ccc(C(=O)NC(C)=O)cc1 | –
27 | 0.9 | COc1cc(OC)c(-c2cc3ccccc3[nH]2)cc1/C=C/C(=O)c1ccc(C(=O)O)cc1 | concentration at 336 h [11]: 10 µM; Activity (Mus musculus [12]): 81%; Activity (Mus musculus [13]): 55%; concentration at 336 h [14]: 19 µM; Activity (Mus musculus [8]): Dose-dependent effect; concentration at 336 h [15]: 14 µM; Activity (Mus musculus [16]): 43%
28 | 4.2 | COc1cc(OC)c(-c2cccs2)cc1/C=C/C(=O)c1cccc(C(=O)O)c1 | –
